Data set [1] has as its target T1, Poly [ADP-ribose] polymerase 1 (Homo sapiens, UniProt P09874). The data set is described as follows: Inhibition of GST-tagged recombinant human PARP-1 expressed in Escherichia coli after 30 mins by fluorescence-based assay.
Data set [2] in a line: Growth inhibition of human MDA-MB-436 cells after 7 days by SRB assay. The following applies: MDA-MB-436, 7 days. (In general: In SRB staining, fixed cells bind dye roughly in proportion to their protein.)
In data set [3] the target is T1, Poly [ADP-ribose] polymerase 1. Kind of data set: Inhibition of PARP-1-mediated PARylation in H2O2-induced human HeLa cells preincubated for 3 hrs followed by H2O2 addition measured after 5 mins by Draq5 staining-based fluorescence assay. It is filed as cell-based. The method, boiled down: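 HeLa cell PARylation assay; EC50 values are the mean of two experiments.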

Another data set deals with MX1. Kind of data set: Antitumor activity against human MX1 cells xenografted in SCID beige mouse assessed as tumor volume inhibition at 200 mg/kg, ip administered qd for 5 days per week up to 3 weeks relative to control. The settings on record: route intraperitoneal. Details: scale not given: the % may be the effect or the level left; call rule not given here. It is filed as functional. The gist of the method:
(§1)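 MX1 breast carcinoma cells were xenografted into athymic SCID beige mice, with dosing starting 7 days after tumor injection. Compound was given intraperitoneally at 200 mg/10 mL/kg, schedule qdx5/wx3w, versus a vehicle group; 8 mice per group. Tumor volume and body weight loss were read at day +38. Tumor volume was compared with the vehicle group by Mann-Whitney test.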
In general terms: In xenograft studies the graft and the host belong to different species.

A short description of data set [4]: Ratio of drug level in blood to plasma (unknown origin) after 60 mins. It is filed as ADME. The following applies: blood and plasma.
Data set [5] can be described thus: Metabolic stability in human plasma assessed as compound recovery after 2 hrs. It counts as ADME, cell-free. The following applies: read-out: Drug recovery.
The subject of data set [6] is Mus musculus. The data set is described as follows: Toxicity in SCID beige mouse xenografted with human MX1 cells assessed as lethality at 200 mg/kg, ip administered qd for 5 days per week up to 3 weeks. It is filed as organism-based. On the set-up: dose 200 mg/kg, route intraperitoneal. The following applies: in vivo. The method, boiled down: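 Athymic SCID beige mice carrying MX1 breast carcinoma xenografts (BRCA1 deletion, BRCA2 mutation), 8 per group. Treatment began 7 days after tumour cell injection: ip at 200 mg/kg in 10 mL/kg, once daily 5 days/week for 3 weeks, with a vehicle-treated control group. Lethality was scored as deaths per group. Body-weight loss % was recorded alongside, and tumour volume was measured at day +38.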

Data set [7] can be described thus: Efflux ratio of permeability in human Caco2 cells. The following applies: Caco-2. It is filed as ADME, cell-based. The method, boiled down:
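Bidirectional Caco-2 cell monolayer permeability assay; the efflux ratio was derived from the two transport directions.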
(In general: Passage across Caco-2 layers is used to estimate intestinal permeability.)

Data set [8] can be described thus: Activity at P-gp (unknown origin). It is filed as ADME. The following applies: human.
Data set [9] concerns Mus musculus. Kind of data set: Toxicity in SCID beige mouse xenografted with human MX1 cells assessed as body weight loss at 200 mg/kg, ip administered qd for 5 days per week up to 3 weeks relative to control. It counts as organism-based. Details: dose 200 mg/kg, route intraperitoneal. The following applies: in vivo. The method, boiled down: as §1
Data set [10] can be described thus: Half life in human hepatocytes. It is filed as ADME, cell-based, Hepatocyte.

The structures appear in SMILES notation.

T1 sequence (P09874 whole entry): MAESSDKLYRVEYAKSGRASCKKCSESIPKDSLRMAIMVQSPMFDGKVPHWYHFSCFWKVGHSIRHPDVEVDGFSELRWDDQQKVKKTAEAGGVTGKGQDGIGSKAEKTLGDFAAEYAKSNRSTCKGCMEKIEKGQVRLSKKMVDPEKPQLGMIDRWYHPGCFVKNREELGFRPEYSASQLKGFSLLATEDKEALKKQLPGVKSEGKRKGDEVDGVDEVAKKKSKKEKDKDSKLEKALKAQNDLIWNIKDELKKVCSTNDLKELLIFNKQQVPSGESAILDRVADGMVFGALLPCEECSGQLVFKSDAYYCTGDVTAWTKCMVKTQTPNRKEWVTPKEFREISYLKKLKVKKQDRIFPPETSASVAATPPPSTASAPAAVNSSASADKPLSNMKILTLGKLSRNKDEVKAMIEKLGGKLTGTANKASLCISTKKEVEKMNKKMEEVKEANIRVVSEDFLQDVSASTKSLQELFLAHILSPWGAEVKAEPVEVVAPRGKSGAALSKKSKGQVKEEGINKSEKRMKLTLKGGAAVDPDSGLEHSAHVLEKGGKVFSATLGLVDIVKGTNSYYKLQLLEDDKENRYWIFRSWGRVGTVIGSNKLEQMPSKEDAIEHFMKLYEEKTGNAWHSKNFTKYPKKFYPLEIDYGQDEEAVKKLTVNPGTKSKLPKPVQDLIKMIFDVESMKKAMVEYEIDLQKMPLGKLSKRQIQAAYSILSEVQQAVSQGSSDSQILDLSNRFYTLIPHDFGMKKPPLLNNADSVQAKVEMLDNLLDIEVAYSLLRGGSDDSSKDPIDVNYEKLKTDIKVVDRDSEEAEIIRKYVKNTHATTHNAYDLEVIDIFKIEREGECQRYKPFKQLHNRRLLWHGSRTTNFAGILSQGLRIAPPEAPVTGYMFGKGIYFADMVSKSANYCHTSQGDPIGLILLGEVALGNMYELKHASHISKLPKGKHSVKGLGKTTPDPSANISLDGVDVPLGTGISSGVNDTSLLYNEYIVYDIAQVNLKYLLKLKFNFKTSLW

Consider `NC(=O)C1CCN(C(=O)CCc2nc(O)c3ccccc3n2)CC1`, for which the IC50 in data set [1] was found to be 0.27 µM.

Take `NC(=O)c1ccccc1OCC(=O)N1CCc2ccccc2C1`: the IC50 in data set [1] was found to be 0.0429 µM.

Consider `Cc1ccc2c(c1)CCCN2C(=O)CCc1nc2ccccc2c(=O)[nH]1`, for which the IC50 in data set [1] came to 1.03 µM.

For `Cc1oc(C(N)=O)cc1COc1ccccc1C(N)=O`, in data set [1], the IC50 came out at 1.66 µM.

As for `CN(C)CC(C)(C)CN/C=C1/C(=O)NC(=O)c2ccccc21`, the half-inhibitory concentration (IC50) in data set [1] was determined as 0.0874 µM.

Turning to `O=C(CCc1nc2ccccc2c(=O)[nH]1)N1CCN(C(=O)c2ccco2)CC1`, the IC50 in [1] was found to be 0.0285 µM.

In the case of `O=C(CCc1nc2ccccc2c(=O)[nH]1)N1CCN(C(=O)C2CC2)CC1`, the IC50 in [2] was found to be 51.1 µM; in data set [1], 0.0671 µM. In [3], this compound registered an EC50 of 0.707 µM.

On to `O=C(CCc1nc2ccccc2c(=O)[nH]1)N1CCN(C(=O)C2CCCC2)CC1`, for which, in data set [1], the IC50 is 0.11 µM.

`O=C(CCc1nc2ccccc2c(=O)[nH]1)N1CCN(C(=O)C2CCCO2)CC1` (stereo not drawn): in [1], the IC50 was found to be 0.13 µM.

In the case of `O=C(CCc1nc2ccccc2c(=O)[nH]1)N1CCN(C(=O)c2cccs2)CC1`, the Activity is 47% with MX1, “Non-toxic” in the data set with Mus musculus [6], “Not Active” in data set [8] and 10% in the data set on Mus musculus [9]. Further, the IC50 is 17.3 µM in [2] and 0.0098 µM in data set [1]. In data set [4], the blood plasma ratio at 1 h worked out at 0.4. For the same compound, in data set [5], the remaining at 2 h was determined as 50%. Further, in data set [7], the efflux ratio came out at 5.8. The compound further displayed an EC50 in [3] of 0.256 µM. The compound further gave a half-life in [10] of 9.73 h.

For the compound `O=C(CCc1nc2ccccc2c(=O)[nH]1)N1CCN(C(=O)c2ccc[nH]2)CC1`, the IC50 is 18.1 µM in [2] and 0.0295 µM in data set [1]. The EC50 in [3] amounted to 0.865 µM.

As to `Cc1c(C(=O)N2CCN(C(=O)CCc3nc4ccccc4c(=O)[nH]3)CC2)oc2ccccc12`, the 50% inhibitory concentration (IC50) in data set [1] came out at 0.13 µM.

With `O=C(CCc1nc2ccccc2c(=O)[nH]1)N1CCN(C(=O)c2ccc(F)cc2)CC1`, the IC50 in [2] was found to be 19.5 µM; in [1] it was 0.0561 µM. Moreover, in [4], the blood plasma ratio at 1 h was 0.4. For the same compound, the remaining at 2 h in data set [5] turned out to be 57%. In addition, the efflux ratio in data set [7] amounted to 6. In addition, in data set [8], the Activity entry is recorded as “Not Active”. In data set [3], this compound gave an EC50 of 0.467 µM. The same compound displayed a half-life in data set [10] of 10.3 h.

Consider `C=CCOC(=O)N1CCCC(C(=O)N2CCN(C(=O)CCc3nc4ccccc4c(=O)[nH]3)CC2)C1` (stereo not drawn), for which, in data set [1], the IC50 came out at 0.3 µM.

Regarding `O=C(CCc1nc2ccccc2c(=O)[nH]1)N1CCN(C(=O)C2CCCNC2)CC1` (stereo not drawn), the IC50 in data set [1] came out at 0.0319 µM.

Turning to `C=CCN1CCCC(C(=O)N2CCN(C(=O)CCc3nc4ccccc4c(=O)[nH]3)CC2)C1` (stereo not drawn), the concentration for half-maximal inhibition (IC50) in data set [1] is 0.22 µM.

Turning to `CC(=O)c1ccc(NC(=O)CCn2c(=O)[nH]c(=O)c3ccccc32)cc1`, the IC50 in data set [1] is 0.0876 µM.

Turning to `O=C(Cc1n[nH]c(=O)c2ccccc12)NCc1ccc(N2CCOCC2)nc1`, the IC50 in data set [1] was 0.0498 µM.

Consider `O=C1NC(=O)c2ccccc2/C1=C\Nc1ccccc1N1CCCCC1`, for which the half-maximal inhibitory concentration (IC50) in [1] was determined as 1.21 µM.

Regarding `O=C1NC(=O)c2ccccc2/C1=C\c1ccc(F)cc1`, the IC50 in [1] came to 2.54 µM.

Turning to `O=C1CN(C(=O)CCc2nc3ccccc3c(=O)[nH]2)CCN1`, in data set [1], the IC50 is 0.19 µM.

Turning to `NC(=O)c1ccc(NC(=O)CCCc2nc3ccccc3c(=O)[nH]2)cc1`, in [1], the half-inhibitory concentration (IC50) was 4.7 µM.

Consider `O=C1CN(C(=O)CSc2nc3ccccc3c(=O)[nH]2)c2ccccc2N1`, for which the IC50 in data set [1] is 0.54 µM.

For `NC(=O)c1ccc(NC(=O)CCn2c(=O)[nH]c(=O)c3ccccc32)cc1`, in data set [1], the IC50 is 0.13 µM.

For `CC(=O)Nc1ccc(NC(=O)CCn2c(=O)[nH]c(=O)c3ccccc32)cc1`, the IC50 in data set [1] turned out to be 0.76 µM.

For `NS(=O)(=O)Nc1ccc(NC(=O)CCn2c(=O)[nH]c(=O)c3ccccc32)cc1`, the concentration for half-maximal inhibition (IC50) in data set [1] worked out at 0.41 µM.

For the compound `O=C(CCn1c(=O)[nH]c(=O)c2ccccc21)Nc1ccccc1F`, in data set [1], the IC50 was 1.52 µM.

On to `Cc1ccc(NC(=O)CCn2c(=O)[nH]c(=O)c3ccccc32)c(O)c1`, for which the IC50 in data set [1] was found to be 0.35 µM.

Consider `Cc1ccc(NS(=O)(=O)c2ccc(NC(=O)Cn3c(=O)[nH]c(=O)c4ccccc43)cc2C)c(C)c1`, for which, in data set [1], the IC50 stood at 1.28 µM.

Turning to `O=C(c1n[nH]c(=O)c2ccccc12)N1CCN(/C=C/c2ccccc2)CC1`, in data set [1], the IC50 was determined as 0.26 µM.

For the compound `CC(NC(=O)Cc1n[nH]c(=O)c2ccccc12)c1ccc2c(c1)CCCC2` (stereo not drawn), the IC50 in data set [1] came out at 1.86 µM.

For `O=C(Cc1n[nH]c(=O)c2ccccc12)NCCc1ccc2c(c1)OCCO2`, in [1], the IC50 stood at 0.28 µM.

Turning to `O=C(Cc1n[nH]c(=O)c2ccccc12)NCc1ccc(S(=O)(=O)N2CCOCC2)cc1`, the concentration for half-maximal inhibition (IC50) in [1] turned out to be 0.6 µM.

As for `O=C(CN1CCN(C(=O)Cc2n[nH]c(=O)c3ccccc23)CC1)Nc1cccc(F)c1`, the IC50 in [1] worked out at 1.1 µM.

In the case of `CCN(CC(=O)Cc1c(F)cccc1F)C(=O)Cc1n[nH]c(=O)c2ccccc12`, in [1], the IC50 was determined as 0.6 µM.

For the compound `O=C(Cc1n[nH]c(=O)c2ccccc12)NCC(c1ccccc1Cl)N1CCCC1` (stereo not drawn), the half-inhibitory concentration (IC50) in data set [1] amounted to 1.96 µM.

Regarding `NC(=O)c1ccc(COc2ccccc2C(N)=O)cc1`, the IC50 in data set [1] stood at 0.82 µM.

For the compound `CC(NC(=O)COc1ccccc1C(N)=O)c1ccccc1` (stereo not drawn), in data set [1], the IC50 was 0.82 µM.

Turning to `NC(=O)c1ccccc1OCC(=O)N1CC(=O)Nc2cc(C(F)(F)F)ccc21`, the IC50 in [1] was determined as 1.06 µM.

Consider `CC(=O)c1ccc(N2CCN(C(=O)COc3ccccc3C(N)=O)CC2)c(F)c1`, for which the IC50 in data set [1] was determined as 0.28 µM.

Regarding `CC(C)NS(=O)(=O)c1ccc(NC(=O)Cc2n[nH]c(=O)c3ccccc23)cc1`, in [1], the IC50 is 0.69 µM.

Take `Cn1nnc2c(C(N)=O)ncn2c1=O` [TEMOZOLOMIDE]: the 50% inhibitory concentration (IC50) in data set [2] amounted to 120 µM.

A word on the IC50: it is the concentration that inhibits the measured activity by half. Usually EC50 stands for the midpoint of the concentration-response curve. One may read the efflux ratio as the permeability from basolateral to apical divided by that in the opposite direction, in the common usage. One may read the half-life as the time in which the quantity being followed falls by half.

(Values after ChEMBL document CHEMBL3102760, “Novel PARP-1 inhibitors based on a 2-propanoyl-3H-quinazolin-4-one scaffold” (Bioorg Med Chem Lett, 2014).)
